In brackets after ≈: the same amount, converted by molar mass. Activity calls are given as the source filed them. The calls are words filed in the database; no cut-off is given here.

Experiment [1] concerns Radical scavenging activity. As to the kind of experiment: Antioxidant activity assessed as DPPH radical scavenging activity at 10 to 80 uM. The experiment is classed as functional. An outline of the steps: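 DPPH radical scavenging per Blois; compounds 10–80 µM in methanol (some runs 10–200 µM, values reported at 80 µM). Absorbance at 517 nm; scavenging % = (A517 control − A517 sample)/A517 control × 100. Alpha tocopherol as control. Means ± SD of three parallel measurements.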

In experiment [2] the test system is Bacillus subtilis. Kind of experiment: Antibacterial activity against Bacillus subtilis ATCC 6633 at 10 to 100 mg/ml after 24 hrs by disc diffusion method. The experiment is classed as functional. The method, boiled down:
(§1)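 Modified disc diffusion: LB agar plates seeded at 10^6 cells/mL; 6 mm filter discs soaked in 50 µL of compound at 10–100 mg/mL in DMSO or methanol, placed on plates, 37 °C for 24 h. Inhibition zone ≥7 mm scored susceptible. Solvent discs tested; positive controls gentamicine, streptomycine or nystatin discs at 10 mg/mL.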

The test system of experiment [3] is Staphylococcus aureus. Kind of experiment: Antibacterial activity against Staphylococcus aureus ATCC 6538 after 24 hrs. The experiment is classed as functional.
The test system of experiment [4] is Staphylococcus aureus. Kind of experiment: Antibacterial activity against Staphylococcus aureus ATCC 6538 at 10 to 100 mg/ml after 24 hrs by disc diffusion method. The experiment is classed as functional. An outline of the steps:
as §1

Experiment [5] deals with Candida albicans. As to the kind of experiment: Antifungal activity against Candida albicans ATCC 10231 at 10 to 100 mg/ml after 24 hrs by disc diffusion method. Type of experiment: functional. The method, boiled down:
as §1

The subject of experiment [6] is Pseudomonas aeruginosa. Kind of experiment: Antibacterial activity against Pseudomonas aeruginosa ATCC 9027 after 24 hrs. Type of experiment: functional, organism-based.
The test system of experiment [7] is Candida albicans. As to the kind of experiment: Antifungal activity against Candida albicans ATCC 10231 after 24 hrs. The experiment is classed as functional.
Experiment [8] is described as follows: Metal chelating activity of the compound assessed as ratio of Fe2+ concentration to compound concentration. Type of experiment: functional. The method, boiled down: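 Fe3+ reducing activity by modified ferrozine method; [Fe2+] calculated from extinction coefficient 27,900 M-1cm-1 of Fe(ferrozine)2+ complex, expressed as µM Fe2+ per µM compound. Means ± SD of three parallel measurements.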

Experiment [9] has as its system Escherichia coli. Kind of experiment: Antibacterial activity against Escherichia coli ATCC 3509 after 24 hrs. Type of experiment: functional.
For experiment [10], the system named is Bacillus subtilis. As to the kind of experiment: Antibacterial activity against Bacillus subtilis ATCC 6633 after 24 hrs. Type of experiment: functional.
The subject of experiment [11] is Escherichia coli. Kind of experiment: Antibacterial activity against Escherichia coli ATCC 3509 at 10 to 100 mg/ml after 24 hrs by disc diffusion method. Type of experiment: functional. An outline of the steps: as §1
In the next experiment the test system is Liver microsomes. As to the kind of experiment: Antioxidant activity in Wistar rat liver microsomes assessed as reduction of lipid peroxidase activity by TBA assay. The experiment is classed as functional. Further details: concentration or dose not given beside the values. As to conditions: Microsome. The method, boiled down:
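TBA assay of lipid peroxidation in liver microsomes isolated from three Wistar rats, following Raj et al.; reduced lipid peroxidase activity taken as antioxidant activity, expressed as %.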

For experiment [12], the system named is Pseudomonas aeruginosa. Kind of experiment: Antibacterial activity against Pseudomonas aeruginosa ATCC 9027 at 10 to 100 mg/ml after 24 hrs by disc diffusion method. Type of experiment: functional, organism-based. An outline of the steps:
as §1

Take `O=C1C=CC(c2cccs2)O1` (racemic): the result in [1] was inactive. Also, the “diameter of the inhibition zone (DIZ)” value with Bacillus subtilis [2], in the experiment with Staphylococcus aureus [4], in the experiment on Escherichia coli [11] and in the experiment on Pseudomonas aeruginosa [12] was “inactive” each time. Also, the MIC entry in the experiment on Staphylococcus aureus [3], in the experiment with Pseudomonas aeruginosa [6], with Escherichia coli [9] and with Bacillus subtilis [10] was “inactive” in each case. Moreover, the “diameter of the inhibition zone (DIZ)” value in the experiment on Candida albicans [5] is reported as 9 mm. In the experiment on Candida albicans [7] (ATCC 10231, 24 h), this molecule registered an MIC of 100 µg/mL (≈ 602 µM). In experiment [8], the Ratio came out at 0.44. The Activity with Liver microsomes was 58.8%.

In the case of `O=C1C=CCC(c2cccs2)O1` (racemic), the “diameter of the inhibition zone (DIZ)” value with Bacillus subtilis [2] stood at 8.5 mm; in the experiment with Staphylococcus aureus [4], 8.5 mm; with Candida albicans [5] it was 9 mm; in the experiment on Escherichia coli [11], 8.5 mm. For the same molecule, the MIC in the experiment on Staphylococcus aureus [3] (ATCC 6538, 24 h) was determined as 30 µg/mL (≈ 166 µM); with Candida albicans [7] (ATCC 10231, 24 h), 25 µg/mL (≈ 139 µM); with Escherichia coli [9] (ATCC 3509, 24 h) it was 20 µg/mL (≈ 111 µM); against Bacillus subtilis [10] (ATCC 6633, 24 h), 10 µg/mL (≈ 55.5 µM). The MIC result in the experiment on Pseudomonas aeruginosa [6] is “inactive”. Also, the “diameter of the inhibition zone (DIZ)” value in the experiment with Pseudomonas aeruginosa [12] was “inactive”.

In the case of `Cc1c(C)c2c(c(C)c1O)CC[C@@](C)(CCC[C@H](C)CCC[C@H](C)CCCC(C)C)O2`, in experiment [1], the Activity stood at 66.2%.

As to `O=C1C=CC[C@@H](c2cccs2)O1`, in experiment [1], the Activity turned out to be 14%. Further, the “diameter of the inhibition zone (DIZ)” value with Bacillus subtilis [2] amounted to 8.5 mm; in the experiment on Staphylococcus aureus [4] it was 7 mm; with Candida albicans [5], 7 mm; in the experiment on Escherichia coli [11], 8.5 mm. The MIC against Staphylococcus aureus [3] (ATCC 6538, 24 h) came out at 50 µg/mL (≈ 277 µM); in the experiment on Candida albicans [7] (ATCC 10231, 24 h), 30 µg/mL (≈ 166 µM); in the experiment on Escherichia coli [9] (ATCC 3509, 24 h), 30 µg/mL (≈ 166 µM); in the experiment with Bacillus subtilis [10] (ATCC 6633, 24 h) it was 20 µg/mL (≈ 111 µM). Also, the MIC entry in the experiment with Pseudomonas aeruginosa [6] was “inactive”. Moreover, the Ratio in experiment [8] worked out at 0. Also, the result with Liver microsomes was inactive. Besides, the “diameter of the inhibition zone (DIZ)” value in the experiment on Pseudomonas aeruginosa [12] is “inactive”.

Regarding `O=C1C=CC[C@H](c2ccco2)O1`, the outcome in experiment [1] was inactive. The “diameter of the inhibition zone (DIZ)” value with Bacillus subtilis [2], in the experiment on Staphylococcus aureus [4], with Candida albicans [5], in the experiment with Escherichia coli [11] and in the experiment on Pseudomonas aeruginosa [12] was “inactive” each time. The MIC result in the experiment with Staphylococcus aureus [3], in the experiment on Pseudomonas aeruginosa [6], in the experiment on Candida albicans [7], in the experiment with Escherichia coli [9] and in the experiment with Bacillus subtilis [10] was “inactive” in each case. Also, the Ratio in experiment [8] turned out to be 0.0092. The Activity in the experiment with Liver microsomes worked out at 9%.

In the case of `CC1=CC[C@H](c2cccs2)OC1=O`, the outcome (in experiment [1]; with Liver microsomes) was inactive. Moreover, the “diameter of the inhibition zone (DIZ)” value was found to be 7 mm with Bacillus subtilis [2], 10 mm in the experiment on Staphylococcus aureus [4], 9 mm with Candida albicans [5] and 9 mm in the experiment with Escherichia coli [11]. Besides, the MIC came out at 25 µg/mL (≈ 129 µM) in the experiment on Staphylococcus aureus [3] (ATCC 6538, 24 h); 25 µg/mL (≈ 129 µM) with Candida albicans [7] (ATCC 10231, 24 h); 25 µg/mL (≈ 129 µM) against Escherichia coli [9] (ATCC 3509, 24 h); 25 µg/mL (≈ 129 µM) in the experiment on Bacillus subtilis [10] (ATCC 6633, 24 h). The MIC result in the experiment on Pseudomonas aeruginosa [6] is “inactive”. Further, the “diameter of the inhibition zone (DIZ)” value with Pseudomonas aeruginosa [12] is “inactive”.

As to `CC1=CC[C@@H](c2cccs2)OC1=O`, the result (in experiment [1]; with Liver microsomes) was inactive. For the same molecule, the “diameter of the inhibition zone (DIZ)” value was 11 mm with Bacillus subtilis [2], 7 mm in the experiment with Staphylococcus aureus [4], 9 mm in the experiment with Candida albicans [5] and 8 mm in the experiment on Escherichia coli [11]. Besides, the MIC with Staphylococcus aureus [3] (ATCC 6538, 24 h) was found to be 25 µg/mL (≈ 129 µM); against Candida albicans [7] (ATCC 10231, 24 h), 25 µg/mL (≈ 129 µM); against Escherichia coli [9] (ATCC 3509, 24 h), 25 µg/mL (≈ 129 µM); against Bacillus subtilis [10] (ATCC 6633, 24 h) it was 25 µg/mL (≈ 129 µM). In the experiment on Pseudomonas aeruginosa [6], the MIC entry was “inactive”. For the same molecule, in the experiment on Pseudomonas aeruginosa [12], the “diameter of the inhibition zone (DIZ)” value is “inactive”.

The values above are taken from ChEMBL document CHEMBL2069265, “Synthesis and biological evaluation of optically active conjugated γ- and δ-lactone derivatives” (2012).
